Published values of several laboratories.
Target: Dual specificity protein kinase CLK3 (CLK3, Homo sapiens, UniProt P49761)
Technique: competition with immobilised ligand

Nc1c(C(=O)NCc2ccc(C(=O)NCCCC3CCCCC3)cc2)cnn1-c1ccccc1 — remaining binding (cell-free assay; 0.1 µM): 95%
Cc1cnc(Nc2ccc(C(=O)N3CCC(N4CCCC4)CC3)cc2)nc1-c1cc2ccccc2s1 — remaining binding (binding; 1 µM): 7%
Nc1ncc2c(n1)-c1c([nH]c3ccc(C#CC4CC4)cc13)CCCC2 — remaining binding (binding; 1 µM): 96%
COc1ncc2cc3ccccc3nc2c1C#N — remaining binding (cell-free assay; 5 µM): 94%
O=C(Nc1c[nH]nc1C(=O)NC1CCNCC1)c1cc(F)cc(F)c1 — remaining binding (binding; 1 µM): 100%
COc1cnc(Nc2cccc(S(N)(=O)=O)c2)nc1N1CCN(c2ccccc2)C(=O)C1 — remaining binding (binding; 1 µM): 100%
C[C@@H](c1ccc(-n2cnc3c(N)ncnc32)cc1)N1CCc2nn(C)c(Cc3ccccc3)c2C1=O — remaining binding (binding; 0.1 µM): 71%
CNC(=O)[C@@H]1CC[C@@H](n2c(-c3ccc4cnccc4c3)nc3ccc(C(=O)NCc4cccc(C(N)=O)c4)cc32)C1 — remaining binding (binding; 1 µM): 100%
CS(=O)(=O)c1cc(C2(NC(=O)c3cncc4c3cnn4-c3ccc(F)cc3)CC2)ccn1 — remaining binding (cell-free assay; 1 µM): 86%
O=C(c1ccc(Nc2nccc(-c3cc4ccccc4s3)n2)cc1)N1CCC(N2CCCC2)CC1 — remaining binding (binding; 1 µM): 73%
O=C1CCc2cc(Nc3cc(OC4CCOCC4)c([N+](=O)[O-])cc3Cl)ccc2N1 — remaining binding (cell-free assay; 1 µM): 100%
O=C(NCCCN1CCOCC1)c1ccc(Nc2ncc(Cl)c(-c3ccc(Cl)s3)n2)cc1 — remaining binding (binding; 1 µM): 37%
CCOC(=O)c1cc2cc(-c3cc(C(=O)NCc4ccc(C(=O)O)cc4)nn3C)ccc2[nH]1 — remaining binding (cell-free assay; 0.1 µM): 83%
c1cncc(-c2cccc(Nc3nccc(NC4CCCCC4)n3)c2)c1 — remaining binding (binding; 10 µM): 57%
